The target of series [1] is T1, MARK4 (Homo sapiens, UniProt Q96L34).
T1 sequence (Q96L34 59-368): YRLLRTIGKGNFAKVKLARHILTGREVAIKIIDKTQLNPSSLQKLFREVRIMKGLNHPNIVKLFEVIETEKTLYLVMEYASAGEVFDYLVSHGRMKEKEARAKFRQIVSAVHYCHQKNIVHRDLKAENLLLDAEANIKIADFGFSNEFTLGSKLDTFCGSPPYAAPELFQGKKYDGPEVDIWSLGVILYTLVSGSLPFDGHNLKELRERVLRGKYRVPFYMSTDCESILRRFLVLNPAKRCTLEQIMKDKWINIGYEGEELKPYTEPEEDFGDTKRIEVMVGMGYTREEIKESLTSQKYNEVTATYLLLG
Nature of the series: Fluorescence binding studies. The following applies: for KSV: Stern-Volmer. The method, boiled down: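 Intrinsic fluorescence of recombinant MARK4 (4 μM) titrated with test compound at 0–15 μM. Excitation 280 nm, emission 300–400 nm, slit 10 nm, medium response. Quenching data fitted to the Stern–Volmer and modified Stern–Volmer equations to give binding constant Ka and number of binding sites n.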

The target in series [2] is T1, MARK4. The experiment in a line: ATPase enzyme inhibition assay. It counts as biochemical. The following applies: for ATPase activity of MARK4: in the presence of compound. The method, boiled down:
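MARK4 (residues 59–368), expressed in E. coli M15 and purified, at 6 μM with 20 μM ATP in 20 mM Tris pH 8.0. Incubated with test compound (0–120 μM) at 25 °C for 10–15 min. Phosphate detected with Biomol Green malachite-green reagent, absorbance 620 nm. IC50 computed with an online calculator.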

Series [3] deals with C3A cells. The experiment in a line: Transwell cell migration assay, C3A. It counts as cell-based, human. The following applies: 1/2 IC50, 24 h, vs vehicle control. The method, boiled down:
(§1)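 Serum-starved cells treated with test compound or vehicle for 24 h, then 50 × 10^3 cells/well placed in serum-free medium in the upper Boyden chamber (8.0 μm PET membrane). Lower chamber held complete medium with 10% FBS. Next day, non-migrated cells were swabbed off. Migrated cells were methanol-fixed, stained with 0.4% crystal violet in 25% methanol, and counted in 4–5 random fields.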

Series [4] deals with SNU-475 cells. Nature of the series: Cell viability. It counts as cell-based. Conditions: Homo sapiens, SNU-475, 72 h, read-out: IC50 (cell viability). The method, boiled down: (§2)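 Cells grown in Eagle's MEM with 10% FBS and 1% penicillin/streptomycin, seeded at 2000–3000 cells/well and left overnight. Treated with test compound 0–200 μM for 48–72 h. PrestoBlue HS (resazurin) added for about 45 min, fluorescence read at 560/590 nm. Percent viability relative to vehicle control plotted against dose.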

For another series, the system named is HEK293 cells. Nature of the series: Cytotoxicity on noncancerous HEK293 cells. The format is cell-based, human. Conditions: up to 200 μM. The method, boiled down: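 HEK293 cells in RPMI 1640 medium, seeded at 2000–3000 cells/well and allowed to grow overnight. Exposed to test compound over 0–200 μM for 48–72 h. Resazurin-based PrestoBlue HS reagent applied about 45 min, fluorescence measured at excitation 560/emission 590 nm. Viability expressed as percent of vehicle control across doses.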

Series [5] has as its system C3A cells. Nature of the series: Annexin-V/PI staining. It counts as cell-based, human. The method, boiled down: (§3)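 Cells were exposed to test compound or vehicle for 72 h, then trypsinized and washed 2–3 times in sterile PBS. They were stained with PI and Cy5-labelled annexin-V and analysed by flow cytometry. Positive cells were quantified from n = 3 biological replicates, with a t test against vehicle.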

In series [6] the test system is C3A cells. The experiment in a line: Cell viability. The format is cell-based. Conditions: Homo sapiens, 72 h, read-out: IC50 (cell viability). The method, boiled down: as §2
Series [7] concerns SNU-475 cells. Nature of the series: Transwell cell migration assay, SNU-475. The following applies: SNU-475, 1/2 IC50, 24 h, vs vehicle control. The format is cell-based, human. The method, boiled down:
as §1

Series [8] has as its system tau phosphorylation in SH-SY5Y cells. Nature of the series: Tau-phosphorylation assay. It counts as cell-based, human. Conditions: compound at its enzyme IC50 concentration, 24 h. An outline of the steps: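 SH-SY5Y neuroblastoma cells kept in 1:1 Eagle's MEM/F12 and plated in six-well plates, then incubated with test compound for 24 h. Cells were trypsinized, fixed and rinsed, then labelled with an anti-phospho-tau primary and an Alexa-647 conjugated secondary antibody. After washing and resuspension in FACS buffer, cells were analysed by flow cytometry.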

Series [9] concerns SNU-475 cells. The experiment in a line: Annexin-V/PI staining. Conditions: SNU-475, annexin-V/PI. It counts as cell-based, human. An outline of the steps:
as §3

The mark [10] stands for this setting: fluorescence quenching, modified Stern-Volmer.

With `COc1cc(C(=O)N/N=C2\C(=O)Nc3ccccc32)ccc1O` [VI-1, (Z)-4-Hydroxy-3-methoxy-N′-(2-oxoindolin-3-ylidene)benzohydrazide], the Kd on MARK4 [1] was 0.179 µM. At MARK4 [1] (fluorescence quenching), the KSV is listed as 3.9 × 10^5 M^–1. Besides, the “n (number of binding sites)” value at MARK4 [1] (setting [10]) was 1.241.

Take `COc1cc(C(=O)N/N=C2\C(=O)Nc3ccc(C)cc32)ccc1O` [VI-2, (Z)-4-Hydroxy-3-methoxy-N′-(5-methyl-2-oxoindolin-3-ylidene)benzohydrazide]: binding on MARK4 [1] was put at a Kd of 0.725 µM. For the same molecule, at MARK4 [1] (fluorescence quenching), the KSV is recorded as 3.7 × 10^5 M^–1. The “n (number of binding sites)” value at MARK4 [1] (setting [10]) is listed as 1.145. In addition, on MARK4 [2], the “ATPase activity of MARK4” value was “decreased considerably”.

For `COc1ccc2c(c1)/C(=N/NC(=O)c1ccc(O)c(OC)c1)C(=O)N2` [VI-3, (Z)-4-Hydroxy-3-methoxy-N′-(5-methoxy-2-oxoindolin-3-ylidene)benzohydrazide], on MARK4 [1], the Kd is 0.0444 µM. For the same molecule, the KSV on MARK4 [1] (fluorescence quenching) was 3.8 × 10^5 M^–1. Moreover, the “n (number of binding sites)” value on MARK4 [1] (setting [10]) is reported as 1.367. Also, the “ATPase activity of MARK4” value on MARK4 [2] is listed as “decreased considerably”.

Take `COc1cc(C(=O)N/N=C2\C(=O)Nc3cc(Cl)ccc32)ccc1O` [VI-4, (Z)-N′-(6-Chloro-2-oxoindolin-3-ylidene)-4-hydroxy-3-methoxybenzohydrazide]: the Kd on MARK4 [1] is 1.12 µM. Moreover, on MARK4 [1] (fluorescence quenching), the KSV is given as 1.8 × 10^5 M^–1. Further, the “n (number of binding sites)” value on MARK4 [1] (setting [10]) worked out at 1.141.

For the molecule `COc1cc(C(=O)N/N=C2\C(=O)Nc3c(C)cc(C)cc32)ccc1O` [VI-5, (Z)-N′-(5,7-Dimethyl-2-oxoindolin-3-ylidene)-4-hydroxy-3-methoxybenzohydrazide], binding at MARK4 [1] was put at a Kd of 40 µM. For the same molecule, on MARK4 [1] (fluorescence quenching), the KSV is 1.0 × 10^5 M^–1. For the same molecule, on MARK4 [1] (setting [10]), the “n (number of binding sites)” value was found to be 0.8404. Moreover, the “ATPase activity of MARK4” value at MARK4 [2] is given as “decreased considerably”.

For `COc1cc(C(=O)N/N=C2\C(=O)Nc3ccc(Cl)cc32)ccc1O` [VI-6, (Z)-N′-(5-Chloro-2-oxoindolin-3-ylidene)-4-hydroxy-3-methoxybenzohydrazide], the Kd at MARK4 [1] was 1.57 µM. Moreover, at MARK4 [1] (fluorescence quenching), the KSV is listed as 1.4 × 10^5 M^–1. In addition, the “n (number of binding sites)” value on MARK4 [1] (setting [10]) worked out at 1.135.

With `COc1cc(C(=O)N/N=C2\C(=O)Nc3ccc(Br)cc32)ccc1O` [VI-7, (Z)-N′-(5-Bromo-2-oxoindolin-3-ylidene)-4-hydroxy-3-methoxybenzohydrazide], on MARK4 [1], the dissociation constant Kd is 3.01 µM. Further, at MARK4 [1] (fluorescence quenching), the KSV is given as 1.7 × 10^5 M^–1. For the same molecule, the “n (number of binding sites)” value at MARK4 [1] (setting [10]) is 1.067.

For the molecule `COc1cc(C(=O)N/N=C2\C(=O)Nc3c2cccc3[N+](=O)[O-])ccc1O` [VI-8, (Z)-4-Hydroxy-3-methoxy-N′-(7-nitro-2-oxoindolin-3-ylidene)benzohydrazide], the Kd at MARK4 [1] is 76.3 µM. The KSV at MARK4 [1] (fluorescence quenching) is given as 0.6 × 10^5 M^–1. Besides, the “n (number of binding sites)” value at MARK4 [1] (setting [10]) was 0.8606.

As to `COc1cc(C(=O)N/N=C2\C(=O)Nc3c(Cl)cccc32)ccc1O` [VI-9, (Z)-N′-(7-Chloro-2-oxoindolin-3-ylidene)-4-hydroxy-3-methoxybenzohydrazide], the Cell migration result with C3A cells [3] and in the series with SNU-475 cells [7] was “significantly decreased the migration” each time. Moreover, the IC50 worked out at 4.35 µM in the series on SNU-475 cells [4], 6.96 µM in the series on C3A cells [6] and 7.16 µM against MARK4 [2]. Besides, the “Cytotoxicity on noncancerous HEK293 cells” value with HEK293 cells is “did not exhibit cytotoxicity”. In addition, the Apoptosis induction entry with C3A cells [5] and in the series on SNU-475 cells [9] was “strongly promote early apoptosis” throughout. For the same molecule, on MARK4 [1], the Kd is 6.76 µM. Further, the KSV at MARK4 [1] (fluorescence quenching) was 1.0 × 10^5 M^–1. The “n (number of binding sites)” value on MARK4 [1] (setting [10]) was found to be 1.047. For the same molecule, the Tau phosphorylation result in series [8] is listed as “decreased the tau phosphorylation”. Further, on MARK4 [2], the “ATPase activity of MARK4” value was “decreased considerably”.

The molecule `COc1cc(C(=O)N/N=C2\C(=O)Nc3cc(Cl)c(F)cc32)ccc1O` [VI-10, (Z)-N′-(6-Chloro-5-fluoro-2-oxoindolin-3-ylidene)-4-hydroxy-3-methoxybenzohydrazide] gave a Kd on MARK4 [1] of 12.7 µM. Also, the KSV at MARK4 [1] (fluorescence quenching) is recorded as 0.8 × 10^5 M^–1. The “n (number of binding sites)” value on MARK4 [1] (setting [10]) stood at 1.006.

`COc1ccc2c(c1)NC(=O)/C2=N\NC(=O)c1ccc(O)c(OC)c1` [VI-13, (Z)-4-Hydroxy-3-methoxy-N′-(6-methoxy-2-oxoindolin-3-ylidene)benzohydrazide]: at MARK4 [1], binding was characterised by a dissociation constant (Kd) of 0.0375 µM. The KSV on MARK4 [1] (fluorescence quenching) is reported as 0.8 × 10^5 M^–1. At MARK4 [1] (setting [10]), the “n (number of binding sites)” value was 1.517.

In turn, `COc1cc(C(=O)N/N=C2\C(=O)Nc3cc(F)ccc32)ccc1O` [VI-14, (Z)-N′-(6-Fluoro-2-oxoindolin-3-ylidene)-4-hydroxy-3-methoxybenzohydrazide] had a Kd on MARK4 [1] of 0.735 µM. The KSV at MARK4 [1] (fluorescence quenching) was 1.8 × 10^5 M^–1. Moreover, the “n (number of binding sites)” value at MARK4 [1] (setting [10]) was 1.199.

Regarding “(Z)-N′-(6-Fluoro-2-oxoindolin-3-ylidene)-4-hydroxy-3-methoxybenzohydrazide [VI-11]”, the KSV at MARK4 [1] (fluorescence quenching) was 1.4 × 10^5 M^–1. For the same molecule, the “n (number of binding sites)” value at MARK4 [1] (setting [10]) is recorded as 1.015. On MARK4 [1] (fluorescence quenching, modified Stern-Volmer, excitation 280 nm), the “Ka (binding constant)” value was 1.56 × 10^5 M^–1.
